Measured values reported in ChEMBL document CHEMBL4033782, “Structural Modification of Natural Product Tanshinone I Leading to Discovery of Novel Nitrogen-Enriched Derivatives with Enhanced Anticancer Profile and Improved Drug-like Properties” (J Med Chem, 2018).

Assays:
HCT-116 [1] = experiment: Induction of apoptosis in human HCT116 cells assessed as late apoptotic cells at 0.5 uM after 48 hrs by Annexin V-FITC/propidium iodide staining-based FACS analysis (reference value: 5.74%); assay type: functional
HUVEC = experiment: Antiproliferative activity against human HUVEC cells after 72 hrs by sulforhodamine B assay; assay type: cell-based
How it was run: (§1)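 Cells grown in ATCC-specified medium with 10% heat-inactivated FBS, penicillin/streptomycin and 10 mM Hepes, at 37 °C under 5% CO2. Seeded, cultured overnight, then exposed to gradient concentrations for 72 h. Growth read by SRB staining; inhibition % = [1−(A450 treated/A450 control)]×100. IC50 obtained by the Logit method from independent experiments.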

HCT-116 [2] = experiment: Induction of apoptosis in human HCT116 cells pretreated with Z-VAD-FMK pan-caspase inhibitor for 1 hr assessed as early apoptotic cells at 0.5 uM after 48 hrs by Annexin V-FITC/propidium iodide staining-based FACS analysis (reference value: 1.34%); assay type: functional; design: scale not given: the % may be the effect or the level left
[3] = AUC in Sprague-Dawley rat at 1.0 mg/kg, iv; assay type: ADME, organism-based; details: in vivo
How it was run: (§2)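 Male SD rats dosed i.v. at 1.0 mg/kg or orally at 3.0 mg/kg. Vehicle is DMSO, Tween 80 and normal saline. Plasma concentration–time data give CL, Vss, T1/2, Cmax, Tmax, MRT, AUC and oral bioavailability F.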

A549 = experiment: Antiproliferative activity against human A549 cells after 72 hrs by sulforhodamine B assay; assay type: functional, cell-based; details: A549, 72 h; how it was run: as §1
MGC-803 = experiment: Antiproliferative activity against human MGC803 cells after 72 hrs by sulforhodamine B assay; assay type: functional, cell-based; details: MGC-803, 72 h; how it was run: as §1
Liver [4] = experiment: Intrinsic clearance in human liver microsomes assessed as per mg protein up to 60 mins by LC-MS/MS analysis; assay type: ADME, microsome; details: 1 h
How it was run: (§3)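 Compound at 0.1 μM final (0.01% DMSO, 0.005% BSA) incubated at 37 °C with human, rat or mouse liver microsomes (0.33 mg/mL protein) in 0.1 M Tris/HCl pH 7.4, with 5 mM MgCl2 and 1 mM NADPH. Samples taken at 0, 7, 17, 30 and 60 min, quenched by methanol precipitation, centrifuged, and parent measured by LC-MS/MS. T1/2 and Clint derived.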

[5] = Clearance in Sprague-Dawley rat at 1.0 mg/kg, iv; assay type: ADME, organism-based; details: in vivo; how it was run: as §2
Liver [6] = experiment: Intrinsic clearance in mouse liver microsomes assessed per mg protein up to 60 mins by LC-MS/MS analysis; assay type: ADME, microsome; details: 1 h; how it was run: as §3
Mus musculus = experiment: Toxicity in BALB/C nude mouse xenografted with human HCT116 cells assessed as body weight loss at 10 mg/kg, iv once daily for 14 days starting on day 14 post tumor implantation measured every 4 days during compound dosing; assay type: organism-based; details: in vivo
How it was run: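 Male BALB/c nude mice (18–20 g) with subcutaneous HCT116 implants in right axilla; treatment from day 14 once tumors exceeded 100 mm3, randomized (6/treated, 10/control group); 10 mg/kg i.v. or 30 mg/kg i.p. daily for 14 days in 1% DMSO/saline; 5-FU 15 mg/kg as reference; body weight tracked, mean ± SD of 6 mice.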

NCI-H460 = experiment: Antiproliferative activity against human H460 cells after 72 hrs by sulforhodamine B assay; assay type: functional, cell-based; details: NCI-H460, 72 h; how it was run: as §1
HCT-116 [7] = experiment: Antiproliferative activity against human HCT116 cells after 72 hrs by sulforhodamine B assay; assay type: functional, cell-based; details: HCT-116, 72 h; how it was run: as §1
[8] = AUC in Sprague-Dawley rat at 3.0 mg/kg, po; assay type: ADME, organism-based; details: in vivo; how it was run: as §2

In the case of `CCN(CC)CCCn1c2c(c3ccccc3c1=O)C(=O)C(=O)c1cc(C)oc1-2`, the Activity (HCT-116 [1]) is reported as 4.19%, the IC50 (HUVEC) is reported as 2.52 µM and the Activity (HCT-116 [2]) is reported as 1.53%. The AUC [3] was 114 ng·h/mL, the IC50 (A549) was 0.19 µM and the IC50 (MGC-803) was 0.26 µM. For the same compound, the intrinsic clearance (Liver [4]) was 23.5 mL/min/g, the clearance [5] was 176 mL/min/kg and the intrinsic clearance (Liver [6]) was 38.5 mL/min/g. The Activity (Mus musculus) was “Non-Toxic”, the IC50 (NCI-H460) was 0.17 µM and the IC50 (HCT-116 [7]) was 0.14 µM. It also gave an AUC [8] of 81.4 ng·h/mL.
